Data published in ChEMBL document CHEMBL1821604, “Anticancer activity and cDNA microarray studies of a (RS)-1,2,3,5-tetrahydro-4,1-benzoxazepine-3-yl]-6-chloro-9H-purine, and an acyclic (RS)-O,N-acetalic 6-chloro-7H-purine” (Eur J Med Chem, 2011).

Key:
[1] = test system: MCF7; assay: Cytotoxicity against human MCF7 cells after 6 days by SRB colorimetric assay; type: functional, cell-based; conditions: MCF7, 144 h
[2] = test system: HT-29; assay: Upregulation of GALNT10 gene expression in human HT-29 cells at IC50 after 48 hrs by cDNA microarray technique relative to control; type: functional
[3] = test system: MCF7; assay: Down regulation of TGM4 gene expression in human MCF7 cells at IC50 after 48 hrs by cDNA microarray technique relative to control; type: functional
[4] = test system: HT-29; assay: Upregulation of CTSZ gene expression in human HT-29 cells at IC50 after 48 hrs by cDNA microarray technique relative to control; type: functional
[5] = test system: HT-29; assay: Upregulation of HOXB8 gene expression in human HT-29 cells at IC50 after 48 hrs by cDNA microarray technique relative to control; type: functional
[6] = test system: HT-29; assay: Down regulation of HAS2 gene expression in human HT-29 cells at IC50 after 48 hrs by cDNA microarray technique relative to control; type: functional
In short: (§1)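 Cells (8 × 10⁶) were cultured in DMEM with 10% heat-inactivated FBS at 37 °C under 5% CO₂. They were exposed for 48 h to compound at its IC₅₀, with DMSO-treated parallel cultures as controls (final DMSO ≤0.1% v/v). Total RNA was isolated by trizol/chloroform phase separation, RNeasy column cleanup and on-column DNase, then quantified by OD260/OD280. Expression was profiled by cDNA microarray relative to control.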

[7] = test system: HT-29; assay: Down regulation of COL11A1 gene expression in human HT-29 cells at IC50 after 48 hrs by cDNA microarray technique relative to control; type: functional
In short: (§2)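 8 × 10⁶ cells exposed 48 h to compound at its IC50 concentration; total RNA isolated with trizol/chloroform and RNeasy columns including on-column DNase step; RNA quantified by OD 260/280; DMSO-treated cultures as control.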

[8] = test system: HT-29; assay: Down regulation of HTN1 gene expression in human HT-29 cells at IC50 after 48 hrs by cDNA microarray technique relative to control; type: functional; in short: as §1
[9] = test system: HT-29; assay: Down regulation of FUT9 gene expression in human HT-29 cells at IC50 after 48 hrs by cDNA microarray technique relative to control; type: functional; in short: as §1
[10] = test system: HT-29; assay: Down regulation of FADS6 gene expression in human HT-29 cells at IC50 after 48 hrs by cDNA microarray technique relative to control; type: functional; in short: as §1
[11] = test system: HT-29; assay: Down regulation of ADAMTS3 gene expression in human HT-29 cells at IC50 after 48 hrs by cDNA microarray technique relative to control; type: functional; in short: as §2
[12] = test system: HT-29; assay: Down regulation of TMEM27 gene expression in human HT-29 cells at IC50 after 48 hrs by cDNA microarray technique relative to control; type: functional
[13] = test system: MCF7; assay: Upregulation of ZNF141 gene expression in human MCF7 cells at IC50 after 48 hrs by cDNA microarray technique relative to control; type: functional
[14] = test system: MCF7; assay: Upregulation of KIAA1277 gene expression in human MCF7 cells at IC50 after 48 hrs by cDNA microarray technique relative to control; type: functional
[15] = test system: MCF7; assay: Upregulation of CRTAM gene expression in human MCF7 cells at IC50 after 48 hrs by cDNA microarray technique relative to control; type: functional
[16] = test system: MCF7; assay: Upregulation of ERG gene expression in human MCF7 cells at IC50 after 48 hrs by cDNA microarray technique relative to control; type: functional
[17] = test system: HT-29; assay: Down regulation of BAP1 gene expression in human HT-29 cells at IC50 after 48 hrs by cDNA microarray technique relative to control; type: functional; in short: as §2
[18] = test system: HT-29; assay: Down regulation of LOC203427 gene expression in human HT-29 cells at IC50 after 48 hrs by cDNA microarray technique relative to control; type: functional
[19] = test system: HT-29; assay: Down regulation of TAF5L gene expression in human HT-29 cells at IC50 after 48 hrs by cDNA microarray technique relative to control; type: functional
[20] = test system: HT-29; assay: Down regulation of DT1P1A10 gene expression in human HT-29 cells at IC50 after 48 hrs by cDNA microarray technique relative to control; type: functional; in short: as §1
[21] = test system: HT-29; assay: Down regulation of HUS1B gene expression in human HT-29 cells at IC50 after 48 hrs by cDNA microarray technique relative to control; type: functional; in short: as §1
[22] = test system: HT-29; assay: Down regulation of HNRPA2B1 gene expression in human HT-29 cells at IC50 after 48 hrs by cDNA microarray technique relative to control; type: functional; in short: as §1
[23] = test system: HT-29; assay: Down regulation of HIRA gene expression in human HT-29 cells at IC50 after 48 hrs by cDNA microarray technique relative to control; type: functional; in short: as §1
[24] = test system: HT-29; assay: Down regulation of AQP3 gene expression in human HT-29 cells at IC50 after 48 hrs by cDNA microarray technique relative to control; type: functional; in short: as §2
[25] = test system: HT-29; assay: Down regulation of EML2 gene expression in human HT-29 cells at IC50 after 48 hrs by cDNA microarray technique relative to control; type: functional; in short: as §1
[26] = test system: MCF7; assay: Upregulation of ZNF505 gene expression in human MCF7 cells at IC50 after 48 hrs by cDNA microarray technique relative to control; type: functional
[27] = test system: MCF7; assay: Upregulation of ERN1 gene expression in human MCF7 cells at IC50 after 48 hrs by cDNA microarray technique relative to control; type: functional
[28] = test system: MCF7; assay: Upregulation of OXSR1 gene expression in human MCF7 cells at IC50 after 48 hrs by cDNA microarray technique relative to control; type: functional
[29] = test system: MCF7; assay: Upregulation of LRRC48 gene expression in human MCF7 cells at IC50 after 48 hrs by cDNA microarray technique relative to control; type: functional
[30] = test system: MCF7; assay: Down regulation of CCT6B gene expression in human MCF7 cells at IC50 after 48 hrs by cDNA microarray technique relative to control; type: functional; in short: as §2
[31] = test system: MCF7; assay: Down regulation of C9orf125 gene expression in human MCF7 cells at IC50 after 48 hrs by cDNA microarray technique relative to control; type: functional; in short: as §2
[32] = test system: HT-29; assay: Upregulation of TP53INP1 gene expression in human HT-29 cells at IC50 after 48 hrs by cDNA microarray technique relative to control; type: functional
[33] = test system: HT-29; assay: Down regulation of PP1201 gene expression in human HT-29 cells at IC50 after 48 hrs by cDNA microarray technique relative to control; type: functional

COC(CN(c1ccccc1CO)S(=O)(=O)c1ccccc1[N+](=O)[O-])n1cnc2ncnc(Cl)c21 (racemic)
IC50 [1]: 3.25 µM
fold change (FC) [2]: 3.5
fold change (FC) [3]: -2.58
fold change (FC) [4]: 2.23
fold change (FC) [5]: 2.11
fold change (FC) [6]: -2.01
fold change (FC) [7]: -2.03
fold change (FC) [8]: -2.1
fold change (FC) [9]: -2.25
fold change (FC) [10]: -2.34
fold change (FC) [11]: -2.43
fold change (FC) [12]: -2.99
fold change (FC) [13]: 4.04
fold change (FC) [14]: 2.21
fold change (FC) [15]: 2.09
fold change (FC) [16]: 2

O=C(OCC1c2ccccc2-c2ccccc21)N1CC(n2cnc3c(Cl)ncnc32)OCc2ccccc21 (racemic)
fold change (FC) [17]: -2.13
fold change (FC) [18]: -2.13
fold change (FC) [19]: -2.18
fold change (FC) [20]: -2.28
fold change (FC) [21]: -2.3
fold change (FC) [22]: -2.33
fold change (FC) [23]: -2.35
fold change (FC) [24]: -2.53
fold change (FC) [25]: -2.82
fold change (FC) [26]: 5.62
fold change (FC) [27]: 2.81
fold change (FC) [28]: 2.21
fold change (FC) [29]: 2.18
fold change (FC) [30]: -3.22
fold change (FC) [31]: -3.38
fold change (FC) [32]: 2.58
fold change (FC) [33]: -2.04
